From ChEMBL document CHEMBL3286255, “Rational design and synthesis of novel thiazolidin-4-ones as non-nucleoside HIV-1 reverse transcriptase inhibitors” (Bioorg Med Chem, 2014)

Columns and labels:
[1] = Selectivity index, ratio of CC50 for human TZM-bl cells to EC50 for R5 tropic Human immunodeficiency virus 1 ADA5 subtype B; assay type: toxicity, cell-based; settings: read-out: Ratio CC50/EC50
[2] = test system: Human immunodeficiency virus 1; assay: Antiviral activity against R5 tropic Human immunodeficiency virus 1 VB59 subtype C infected in human TZM-bl cells assessed as reduction in virus-induced cytopathic effect after 48 hrs by luminescence assay; assay type: functional, organism-based
How it was run: (§1)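 TZM-bl cells (HeLa-derived; CD4, CXCR4, CCR5; LTR-driven luciferase) seeded 1×10^4/well, left overnight at 37 °C, 5% CO2, then infected with 400 TCID50 virus for 2 h. Serial compound dilutions added in duplicate, only at levels giving >50% viability. […] Mean of two independent assays; nevirapine as positive control.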

[3] = Cytotoxicity against human TZM-bl cells after 48 hrs by MTT assay; assay type: cell-based
How it was run: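 TZM-bl cells seeded 1×10^4/well and left overnight at 37 °C, 5% CO2. Medium then replaced with a two-fold dilution series of compound in quadruplicate. […] Mean of three independent assays.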

[4] = test system: Human immunodeficiency virus 1; assay: Antiviral activity against X4 tropic Human immunodeficiency virus 1 3B subtype B infected in human TZM-bl cells assessed as reduction in virus-induced cytopathic effect after 48 hrs by luminescence assay; assay type: functional, organism-based; how it was run: as §1
[5] = Selectivity index, ratio of CC50 for human TZM-bl cells to EC50 for X4 tropic Human immunodeficiency virus 1 3B subtype B; assay type: toxicity, cell-based; settings: read-out: Ratio CC50/EC50
[6] = test system: Human immunodeficiency virus 1; assay: Antiviral activity against X4 tropic Human immunodeficiency virus 1 UG070 subtype D infected in human TZM-bl cells assessed as reduction in virus-induced cytopathic effect after 48 hrs by luminescence assay; assay type: functional, organism-based; how it was run: as §1
[7] = test system: Human immunodeficiency virus 1; assay: Antiviral activity against R5 tropic Human immunodeficiency virus 1 ADA5 subtype B infected in human TZM-bl cells assessed as reduction in virus-induced cytopathic effect after 48 hrs by luminescence assay; assay type: functional, organism-based; how it was run: as §1
[8] = test system: Human immunodeficiency virus; assay: Inhibition of HIV reverse transcriptase at 100 ug/ml after 1 hr by ELISA relative to control
How it was run: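 Kit ELISA for HIV RT. Template/primer, biotin- and DIG-labelled dNTPs and RT enzyme in lysis buffer incubated 1 h at 37 °C. Product captured on streptavidin, detected with anti-DIG-peroxidase and ABTS substrate, and read at 405 nm. Percent inhibition calculated against a no-inhibitor sample.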

[9] = Selectivity index, ratio of CC50 for human TZM-bl cells to EC50 for X4 tropic Human immunodeficiency virus 1 UG070 subtype D; assay type: toxicity, cell-based; settings: read-out: Ratio CC50/EC50
[10] = Selectivity index, ratio of CC50 for human TZM-bl cells to EC50 for R5 tropic Human immunodeficiency virus 1 VB59 subtype C; assay type: toxicity, cell-based; settings: read-out: Ratio CC50/EC50
[11] = Human immunodeficiency virus 1, 3B subtype B, TZM-bl, 48 h, read-out: EC50
[12] = Human immunodeficiency virus 1, ADA5 subtype B, TZM-bl, 48 h, read-out: EC50
[13] = Human immunodeficiency virus 1, VB59 subtype C, TZM-bl, 48 h, read-out: EC50
[14] = Human immunodeficiency virus 1, UG070 subtype D, TZM-bl, 48 h, read-out: EC50

SMILES	selectivity ratio [1]	EC50 ([2]; tzm-bl)	CC50 at 48 h [3]	EC50 [4, 11]	selectivity ratio [5]	EC50 ([6]; tzm-bl)	EC50 [7, 12]	inhibition [8]	selectivity ratio [9]	EC50 [2, 13]	selectivity ratio [10]	EC50 [6, 14]	EC50 ([7]; tzm-bl)	EC50 ([4]; tzm-bl)
Cc1ccnc(N2C(=O)CSC2c2ccc(C#N)cc2)n1 (configuration not stated)	2.2	Not Active	121 µM	85.7 µM	1.41	Not Active	55 µM	43.5%						
Cc1cc(C)nc(N2C(=O)CSC2c2c(Cl)cccc2[N+](=O)[O-])c1 (configuration not stated)	1740		139 µM	0.02 µM	6940		0.08 µM	91.5%	1690	0.08 µM	1690	0.08 µM		
Cc1cc(N2C(=O)CSC2c2c(F)cccc2F)nc(C)c1Br (configuration not stated)	95.9		67.1 µM	0.35 µM	192		0.7 µM	81.8%	134	0.77 µM	87.2	0.5 µM		
COc1cc(OC)nc(N2C(=O)CSC2c2c(F)cccc2Cl)n1 (configuration not stated)	614		98.2 µM	0.18 µM	545		0.16 µM	95.4%	409	0.32 µM	307	0.24 µM		
N#Cc1ccc(NN2C(=O)CSC2c2c(Cl)cccc2Cl)cc1 (configuration not stated)	12		65.3 µM	30.3 µM	2.14		5.42 µM	22.2%	1.76	25.7 µM	2.54	36.9 µM		
COc1cccc(OC)c1C1SCC(=O)N1c1cc(C)c(Br)c(C)n1 (configuration not stated)	56.8		85.8 µM	2.22 µM	38.6		1.51 µM	85.5%	36.3	2.48 µM	34.6	2.36 µM		
N#Cc1ccc(C2SCC(=O)N2c2ccc(C#N)cc2)cc1 (configuration not stated)	1.22		75 µM	67.8 µM	1.1		61.2 µM		1.18	55.7 µM	1.34	63.4 µM		
Cc1cc(C)nc(N2C(=O)CSC2c2ccc(C#N)cc2)n1 (configuration not stated)	1.13	Not Active	113 µM	115 µM	0.97	Not Active	99.3 µM	41.5%						
O=C1CSC(c2c(Cl)cccc2Cl)N1Nc1ccccn1 (configuration not stated)	80.5		149 µM	0.99 µM	150		1.85 µM	97.4%	127	1.7 µM	87.6	1.17 µM		
N#Cc1ccc(NN2C(=O)CSC2c2c(F)cccc2Cl)cc1 (configuration not stated)	4.7		76.5 µM	33.5 µM	2.27		16.2 µM	26.3%	1.54	35 µM	2.18	49.6 µM		
COc1cc(OC)nc(N2C(=O)CSC2c2c(F)cccc2F)n1 (configuration not stated)	250		77.5 µM	0.25 µM	310		0.31 µM	82.9%	144	0.48 µM	161	0.53 µM		
O=C1CSC(c2c(Cl)cccc2Cl)N1c1ncnc2[nH]cnc12 (configuration not stated)	1.11		13.1 µM	11.8 µM	1.1		11.7 µM	50.2%						
Cc1ccc(S(=O)(=O)NN2C(=O)CSC2c2c(Cl)cccc2Cl)cc1 (configuration not stated)	16.6	Not Active	75.7 µM	29.4 µM	2.57	Not Active	4.55 µM	57.9%						
COc1cccc(OC)c1C1SCC(=O)N1c1cc(C)on1 (configuration not stated)			125 µM	11.3 µM	11			62.2%	6.77	20.2 µM	6.18	18.4 µM	Not Active	
O=C(NN1C(=O)CSC1c1c(F)cccc1Cl)c1ccncc1 (configuration not stated)			105 µM					81.7%					Not Active	Not Active
COc1cc(OC)nc(N2C(=O)CSC2c2ccc(C#N)cc2)n1 (configuration not stated)	1.51	Not Active	86.5 µM	68 µM	1.27	Not Active	57 µM	12.2%						
O=C(NN1C(=O)CSC1c1c(Cl)cccc1Cl)c1ccncc1 (configuration not stated)	17.5		170 µM	36.7 µM	4.64	Not Active	9.72 µM	18.9%		26.3 µM	6.47			
Cc1cccc(C)c1C1SCC(=O)N1NC(=O)c1ccncc1 (configuration not stated)	2.29	Not Active	43.4 µM	29.4 µM	1.47		18.9 µM	14.2%	1.11			38.8 µM		
Cc1cc(N2C(=O)CSC2c2ccc(C#N)cc2)no1 (configuration not stated)	1.72		140 µM	88.7 µM	1.57		81.1 µM	27.6%		68.7 µM	2.04			
Cc1cc(N2C(=O)CSC2c2ccc(C#N)cc2)nc(C)c1Br (configuration not stated)	1.11		43.8 µM				39.1 µM	37.5%						Not Active
Cc1cc(N2C(=O)CSC2c2c(Cl)cccc2[N+](=O)[O-])nc(C)c1Br (configuration not stated)								77.8%						
